Results as given in ChEMBL document CHEMBL1137010, “Improved peptide prodrugs of 5-ALA for PDT: rationalization of cellular accumulation and protoporphyrin IX production by direct determination of cellular prodrug uptake and prodrug metabolization” (J Med Chem, 2009).
Calls of active or inactive are those of the source. No cut-off for these calls is given here.

tested on: PAM212; assay: Drug uptake in mouse PAM212 cells assessed as PpIX production per mg of protein at 0.1 mM after 4 hrs; type: ADME, cell-based; conditions: pam212, 4 h, 100 µM
Method in brief: (§1)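 Cells (PAM212; A549 in F12K; Caco-2 in EMEM, 37 °C, 5% CO2) were seeded in 100 mm dishes and grown 48 h at 37 °C. After PBS washing they were incubated 4 h at 37 °C with 0.1 or 1 mM drug, washed, lysed 15 min and scraped, then centrifuged at 1800 g for 10 min. Supernatant PpIX was read by fluorescence (410/635 nm) against a PpIX standard curve and normalized to protein by BCA.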

First: CC[C@H](C)[C@H](NC(C)=O)C(=O)NCC(=O)CCC(=O)OC
Second: COC(=O)CCC(=O)CNC(=O)[C@H](C)NC(C)=O
The Drug uptake of the first is higher: 40.2 ng/mg for the first, 10.9 ng/mg for the second.

First: COC(=O)CCC(=O)CNC(=O)[C@H](CCC(=O)O)NC(C)=O
Second: COC(=O)CCC(=O)CNC(=O)[C@H](Cc1c[nH]c2ccccc12)NC(C)=O
The Drug uptake of the first is higher: 165 ng/mg for the first, 26.6 ng/mg for the second.

Compared with CCCCCCOC(=O)CCC(=O)CNC(=O)[C@H](Cc1ccccc1)NC(C)=O, NCC(=O)CCC(=O)O [AMINOLEVULINIC ACID] is lower in Drug uptake: 284 ng/mg for the first, 108 ng/mg for the second.

tested on: PAM212; assay: Drug uptake in mouse PAM212 cells assessed as enhanced PpIX fluorescence at 0.1 mM after 4 hrs; type: ADME, cell-based; conditions: pam212, 4 h, 100 µM
Method in brief: (§2)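 PAM212 cells were seeded 5 × 10^4/well, grown 48 h, PBS-washed and incubated with drug at 0.01 or 0.1 mM in serum-free medium for 4 or 6 h. Untreated wells gave background and ALA wells served as reference. Well fluorescence: excitation 410 nm, emission 635 nm, scans 600–750 nm. Mean intensity (arbitrary units) after control subtraction, calibrated against rhodamine B.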

With COC(=O)CCC(=O)CNC(=O)[C@H](CCC(=O)O)NC(C)=O the Drug uptake was “Active”.
In the case of CCCCCCOC(=O)CCC(=O)CNC(=O)[C@H](Cc1ccccc1)NC(C)=O, the Drug uptake is reported as “Active”.
With COC(=O)CCC(=O)CNC(=O)[C@H](C)NC(C)=O the Drug uptake was “Active”.

tested on: A549; assay: Drug uptake in human A549 cells assessed as PpIX production per mg of protein at 0.1 mM after 4 hrs; type: ADME, cell-based; conditions: a549, 4 h, 100 µM; method in brief: as §1

Compared with CCCCCCOC(=O)CCC(=O)CNC(=O)[C@H](Cc1ccccc1)NC(C)=O, COC(=O)CCC(=O)CNC(=O)[C@H](Cc1c[nH]c2ccccc12)NC(C)=O is lower in Drug uptake: 10.1 ng/mg for the first, -0.02 ng/mg for the second.

NCC(=O)CCC(=O)O [AMINOLEVULINIC ACID] showed a Drug uptake of 39.9 ng/mg.

tested on: PAM212; assay: Cytotoxicity against mouse PAM212 cells after 24 hrs in absence of 2.5 J/cm2 blue light by MTT assay; type: functional, cell-based; conditions: not given
Method in brief: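 Dark toxicity. PAM212 keratinocytes (RPMI-1640, 10% FCS) were seeded about 5 × 10^4 cells/well and grown 48 h, PBS-washed, then given drug for 4 h without irradiation. Medium was replaced and cells were kept a further 24 h. MTT 1 mg/mL for 3 h, formazan dissolved in DMSO, absorbance at 570 nm.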

For COC(=O)CCC(=O)CNC(=O)[C@H](CCC(=O)O)NC(C)=O, the Activity was “inactive”.
With COC(=O)CCC(=O)CNC(=O)[C@H](C)NC(C)=O the Activity was “inactive”.

tested on: PAM212; assay: Drug uptake in mouse PAM212 cells assessed as enhanced PpIX fluorescence at 0.01 mM after 4 hrs; type: ADME, cell-based; conditions: pam212, 4 h, 10 µM; method in brief: as §2

For CCCCCCOC(=O)CCC(=O)CNC(=O)[C@H](Cc1ccccc1)NC(C)=O, the Drug uptake was “Active”.
With COC(=O)CCC(=O)CNC(=O)[C@H](C)NC(C)=O the Drug uptake was “Active”.

tested on: not listed separately; assay: Chromatographic hydrophobicity index in methanol solution under isocratic conditions at pH 6.8; type: physicochemical; conditions: not given
Method in brief: (§3)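 RP-HPLC on a C18 column at 35 °C, 0.7 mL/min. Mobile phase was CH3CN or CH3OH with 50 mM aq ammonium formate (pH 6.8). […], with t0 from uracil and tR measured in duplicate. Six isocratic compositions were chosen so that −1.5 < log k < 0.6, and the index was derived from the linear log k versus organic-fraction relation.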

Compared with CC[C@H](C)[C@H](NC(C)=O)C(=O)NCC(=O)CCC(=O)OC, COC(=O)CCC(=O)CNC(=O)[C@H](C)NC(C)=O is lower in CHI: 46.91 for the first, 17.08 for the second.

Compared with COC(=O)CCC(=O)CNC(=O)[C@H](CCC(=O)O)NC(C)=O, COC(=O)CCC(=O)CNC(=O)[C@H](Cc1c[nH]c2ccccc12)NC(C)=O is lower in CHI: 35.01 for the first, 22.08 for the second.

CCCCCCOC(=O)CCC(=O)CNC(=O)[C@H](Cc1ccccc1)NC(C)=O gave a CHI of 97.31.

tested on: PAM212; assay: Drug uptake in mouse PAM212 cells assessed as enhanced PpIX fluorescence at 0.01 mM after 6 hrs; type: ADME, cell-based; conditions: pam212, 6 h, 10 µM; method in brief: as §2

In the case of COC(=O)CCC(=O)CNC(=O)[C@H](C)NC(C)=O, the Drug uptake is reported as “Active”.

tested on: PAM212; assay: Drug uptake in mouse PAM212 cells assessed as PpIX production per mg of protein at 1 mM after 4 hrs; type: ADME, cell-based; conditions: pam212, 4 h, 1000 µM; method in brief: as §1

Going from CC[C@H](C)[C@H](NC(C)=O)C(=O)NCC(=O)CCC(=O)OC to COC(=O)CCC(=O)CNC(=O)[C@H](C)NC(C)=O, the Drug uptake falls from 22.3 ng/mg to 12.9 ng/mg.

First: COC(=O)CCC(=O)CNC(=O)[C@H](CCC(=O)O)NC(C)=O
Second: COC(=O)CCC(=O)CNC(=O)[C@H](Cc1c[nH]c2ccccc12)NC(C)=O
The Drug uptake of the first is higher: 276 ng/mg for the first, 38.9 ng/mg for the second.

First: CCCCCCOC(=O)CCC(=O)CNC(=O)[C@H](Cc1ccccc1)NC(C)=O
Second: NCC(=O)CCC(=O)O [AMINOLEVULINIC ACID]
The Drug uptake of the first is lower: 247 ng/mg for the first, 310 ng/mg for the second.

tested on: A549; assay: Drug uptake in human A549 cells assessed as intracellular 5-aminolaevulinic acid level per mg of protein at 0.1 mM after 4 hrs; type: ADME, cell-based; conditions: a549, 4 h, 100 µM

First: CCCCCCOC(=O)CCC(=O)CNC(=O)[C@H](Cc1ccccc1)NC(C)=O
Second: COC(=O)CCC(=O)CNC(=O)[C@H](Cc1c[nH]c2ccccc12)NC(C)=O
The Drug uptake of the first is higher: 1.63 µg/mg for the first, 0.23 µg/mg for the second.

Compound NCC(=O)CCC(=O)O [AMINOLEVULINIC ACID] has a Drug uptake of 0.08 µg/mg.

tested on: PAM212; assay: Phototoxicity against mouse PAM212 cells assessed as cell viability at 0.1 mM after 4 hrs irradiated with 2.5 J/cm2 blue light by MTT assay relative to control; type: functional; conditions: PAM212, light or radiation study, read-out: Activity
Method in brief: (§4)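 PAM212 cells were seeded about 5 × 10^4/well, grown 48 h, PBS-washed and incubated 4 h with drug at 0.01, 0.1 or 1 mM. Blue light (peak 420 nm) was delivered at 2.5 J/cm², although the methods section states 1.25 J/cm². Medium was then replaced and cells kept 24 h. MTT 1 mg/mL for 3 h, DMSO, A570; survival as % of non-irradiated drug-treated controls.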

COC(=O)CCC(=O)CNC(=O)[C@H](CCC(=O)O)NC(C)=O and COC(=O)CCC(=O)CNC(=O)[C@H](C)NC(C)=O are the same in viability at 100 µM: 3% for the first, 3% for the second.

Going from CCCCCCOC(=O)CCC(=O)CNC(=O)[C@H](Cc1ccccc1)NC(C)=O to NCC(=O)CCC(=O)O [AMINOLEVULINIC ACID], the viability at 100 µM rises from 3% to 11%.

tested on: not listed separately; assay: Chromatographic hydrophobicity index in acetonitrile solution under isocratic conditions at pH 6.8; type: physicochemical; conditions: not given; method in brief: as §3

Going from CC[C@H](C)[C@H](NC(C)=O)C(=O)NCC(=O)CCC(=O)OC to COC(=O)CCC(=O)CNC(=O)[C@H](C)NC(C)=O, the CHI falls from 37.14 to 14.18.

Going from COC(=O)CCC(=O)CNC(=O)[C@H](CCC(=O)O)NC(C)=O to COC(=O)CCC(=O)CNC(=O)[C@H](Cc1c[nH]c2ccccc12)NC(C)=O, the CHI rises from 23.14 to 37.35.

CCCCCCOC(=O)CCC(=O)CNC(=O)[C@H](Cc1ccccc1)NC(C)=O gave a CHI of 56.64.

tested on: Caco-2; assay: Drug uptake in human Caco-2 cells assessed as PpIX production per mg of protein at 1 mM after 4 hrs; type: ADME, cell-based; conditions: caco-2, 4 h, 1000 µM; method in brief: as §1

Going from CCCCCCOC(=O)CCC(=O)CNC(=O)[C@H](Cc1ccccc1)NC(C)=O to COC(=O)CCC(=O)CNC(=O)[C@H](Cc1c[nH]c2ccccc12)NC(C)=O, the Drug uptake falls from 480 ng/mg to -5.9 ng/mg.

NCC(=O)CCC(=O)O [AMINOLEVULINIC ACID] gave a Drug uptake of 603 ng/mg.

tested on: PAM212; assay: Drug uptake in mouse PAM212 cells assessed as enhanced PpIX fluorescence at 0.1 mM after 6 hrs; type: ADME, cell-based; conditions: pam212, 6 h, 100 µM; method in brief: as §2

For COC(=O)CCC(=O)CNC(=O)[C@H](CCC(=O)O)NC(C)=O, the Drug uptake was “Active”.

tested on: Caco-2; assay: Drug uptake in human Caco-2 cells assessed as intracellular 5-aminolaevulinic acid level per mg of protein at 1 mM after 4 hrs; type: ADME, cell-based; conditions: caco-2, 4 h, 1000 µM

Going from CCCCCCOC(=O)CCC(=O)CNC(=O)[C@H](Cc1ccccc1)NC(C)=O to COC(=O)CCC(=O)CNC(=O)[C@H](Cc1c[nH]c2ccccc12)NC(C)=O, the Drug uptake falls from 14.8 µg/mg to 8.35 µg/mg.

NCC(=O)CCC(=O)O [AMINOLEVULINIC ACID] gave a Drug uptake of 2.66 µg/mg.

tested on: PAM212; assay: Phototoxicity against mouse PAM212 cells assessed as cell viability at 0.01 mM after 4 hrs irradiated with 2.5 J/cm2 blue light by MTT assay relative to control; type: functional, cell-based; conditions: not given; method in brief: as §4

In the case of CCCCCCOC(=O)CCC(=O)CNC(=O)[C@H](Cc1ccccc1)NC(C)=O, the Activity is reported as “Active”.
For NCC(=O)CCC(=O)O [AMINOLEVULINIC ACID], the Activity was “inactive”.

tested on: PAM212; assay: Drug uptake in mouse PAM212 cells assessed as intracellular 5-aminolaevulinic acid level per mg of protein at 1 mM after 4 hrs; type: ADME, cell-based; conditions: pam212, 4 h, 1000 µM

Going from CC[C@H](C)[C@H](NC(C)=O)C(=O)NCC(=O)CCC(=O)OC to COC(=O)CCC(=O)CNC(=O)[C@H](C)NC(C)=O, the Drug uptake falls from 7.1 µg/mg to 3.93 µg/mg.

First: COC(=O)CCC(=O)CNC(=O)[C@H](CCC(=O)O)NC(C)=O
Second: COC(=O)CCC(=O)CNC(=O)[C@H](Cc1c[nH]c2ccccc12)NC(C)=O
The Drug uptake of the first is lower: 5.04 µg/mg for the first, 10.3 µg/mg for the second.

Compared with CCCCCCOC(=O)CCC(=O)CNC(=O)[C@H](Cc1ccccc1)NC(C)=O, NCC(=O)CCC(=O)O [AMINOLEVULINIC ACID] is lower in Drug uptake: 18.9 µg/mg for the first, 3.41 µg/mg for the second.

tested on: PAM212; assay: Drug uptake in mouse PAM212 cells assessed as intracellular 5-aminolaevulinic acid level per mg of protein at 0.1 mM after 4 hrs; type: ADME, cell-based; conditions: pam212, 4 h, 100 µM

First: CC[C@H](C)[C@H](NC(C)=O)C(=O)NCC(=O)CCC(=O)OC
Second: COC(=O)CCC(=O)CNC(=O)[C@H](C)NC(C)=O
The Drug uptake of the first is higher: 1.64 µg/mg for the first, 0.88 µg/mg for the second.

Compared with COC(=O)CCC(=O)CNC(=O)[C@H](CCC(=O)O)NC(C)=O, COC(=O)CCC(=O)CNC(=O)[C@H](Cc1c[nH]c2ccccc12)NC(C)=O is higher in Drug uptake: 1.2 µg/mg for the first, 2.41 µg/mg for the second.

First: CCCCCCOC(=O)CCC(=O)CNC(=O)[C@H](Cc1ccccc1)NC(C)=O
Second: NCC(=O)CCC(=O)O [AMINOLEVULINIC ACID]
The Drug uptake of the first is higher: 4.14 µg/mg for the first, 0.81 µg/mg for the second.
